Screening data (PubChem)
NPY-Y2 PAM-ag – potentiators or agonists of human neuropeptide Y receptor Y2; P49146; cells expressing NPY-Y2, potentiator/agonist read-out; activation, % at 3.6 µM; 220,000 tested, 0.45% active; AID 1359; in the data active = activation above about 27%;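 note: cells stimulated with NPY near EC25 plus isoproterenol at EC100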
Target sequence (P49146 whole entry, looked up): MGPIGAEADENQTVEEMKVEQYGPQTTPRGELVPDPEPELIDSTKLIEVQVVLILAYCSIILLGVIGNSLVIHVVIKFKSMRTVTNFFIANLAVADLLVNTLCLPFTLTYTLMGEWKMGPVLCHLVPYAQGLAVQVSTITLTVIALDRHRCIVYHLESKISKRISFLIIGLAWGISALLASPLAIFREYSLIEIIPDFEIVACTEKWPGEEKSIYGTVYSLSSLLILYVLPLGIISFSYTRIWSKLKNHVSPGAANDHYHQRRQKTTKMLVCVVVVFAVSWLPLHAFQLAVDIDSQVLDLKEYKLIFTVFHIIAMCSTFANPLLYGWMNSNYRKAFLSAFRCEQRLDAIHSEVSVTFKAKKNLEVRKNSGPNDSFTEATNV
NPY-Y1 antag – antagonists of human neuropeptide Y receptor Y1; AID 1040; 200,000 tested, 1% active; inhibition, % at 3.6 µM; HEK293-CNG Y1 cells, membrane potential fluorescence; NPY at EC95, then isoproterenol; P25929;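 active = inhibition above the campaign mean inhibition of all tested compounds plus 3 SD, cut at about 20% in these data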
Target sequence (P25929 whole entry, looked up): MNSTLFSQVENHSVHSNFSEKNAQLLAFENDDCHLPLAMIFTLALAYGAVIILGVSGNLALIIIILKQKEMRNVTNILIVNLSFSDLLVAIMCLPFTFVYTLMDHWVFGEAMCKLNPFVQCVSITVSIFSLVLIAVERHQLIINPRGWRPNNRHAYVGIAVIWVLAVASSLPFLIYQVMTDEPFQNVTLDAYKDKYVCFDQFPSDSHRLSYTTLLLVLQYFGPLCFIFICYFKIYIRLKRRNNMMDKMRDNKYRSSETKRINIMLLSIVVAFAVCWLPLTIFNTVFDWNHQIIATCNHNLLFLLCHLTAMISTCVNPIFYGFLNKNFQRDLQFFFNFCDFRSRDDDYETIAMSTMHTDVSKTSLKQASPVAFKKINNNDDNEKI
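Material: HEK293 Y1/CNG channel cell line | Also added: NPY (25 nM), isoproterenol (1 µM), Ro 20-1724 (25 µM) | Compound: One concentration, 3.6 µM, in 0.4% DMSO | Schedule: 3 h dye uptake, 1 h room-temperature compound, 45 min post-isoproterenol | Signal: Membrane-potential fluorescent dye readout | Read-out: % inhibition of NPY effect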
NPY-Y2 antag – antagonists of human neuropeptide Y receptor Y2; P49146; NPY-Y2 expressing cells, antagonist mode; inhibition, % at 2.7 µM; 140,000 tested, 0.99% active; AID 793; in the data active = inhibition above about 17%
NPY1 pot ag – potentiates or activates human NPY-Y1 receptor; AID 1304; 220,000 tested, 0.37% active; P25929; activation, % at 3.6 µM; NPY-Y1 expressing cells, potentiator/agonist activation; in the data active = activation above about 33%, passing the limit was not always enough;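 note: cells stimulated with NPY at EC10 then isoproterenol at EC100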
NPY-Y1 pot conf – confirmation of human NPY-Y1 receptor potentiators or agonists; 280 tested, 20% active; activation, % at 3.6 µM; AID 1546; shares compounds with NPY1 pot ag; cell-based NPY-Y1 potentiator/agonist assay; in the data active = activation above about 45%;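 note: cells challenged with NPY at its EC10 plus isoproterenol stimulus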
NPY-Y2 counter – NPY-Y2 potentiation or agonism as NPY-Y1 counter-screen; AID 1649; 280 tested, 20% active; HEK293-CNG cells, membrane-potential fluorescence (FLIPR), 1536-well; shares compounds with NPY1 pot ag; activation, % at 3.6 µM; in the data active = activation above about 33%
NPY-Y1 agonist – counter-screen for NPY-Y1 potentiators: agonists of human NPY-Y1. activation, % at 3.6 µM. shares compounds with NPY1 pot ag. HEK293 Y1-CNGC, membrane potential fluorescence, agonist mode. 280 tested, 50% active;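 active = percent activation above the mean of DMSO-only control wells plus 3 SD of those wells, cut at about 18% in these data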;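 note: cells challenged with isoproterenol plus Ro 20-1724 with no NPY in test wells; Y1 agonism lowers isoproterenol-driven cAMP and reduces probe fluorescence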
NPY-Y2 ag – counter-screen for NPY-Y1 potentiators or agonists: agonists of NPY-Y2 | 280 tested, 67% active | activation, % at 3.6 µM | AID 1698 | HEK293 Y2-CNGC, membrane potential fluorescence, agonist mode | shares compounds with NPY1 pot ag;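 active = activation above the solvent-only control wells' mean plus 3 SD, cut at about 11% in these data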;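 note: agonism lowers cAMP so well fluorescence drops in active wells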
CNGC counter – CNG channel inhibition, counter-screen for NPY-Y1 potentiators | shares compounds with NPY1 pot ag | HEK293-CNG parental, isoproterenol cAMP, membrane potential fluorescence | inhibition, % at 3.6 µM | 280 tested, 42% active | AID 1704;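 active = inhibition above the mean of stimulated solvent-only control wells plus 3 SD, cut at about 22% in these data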
Hits are given with their value; 0 = inactive; - = not tested or not shown. A selection: hits, their analogues and other compounds. The true share with any hit is near 1.9%.

SMILES | NPY-Y2 PAM-ag | NPY-Y1 antag | NPY-Y2 antag | NPY1 pot ag | NPY-Y1 pot conf | NPY-Y2 counter | NPY-Y1 agonist | NPY-Y2 ag | CNGC counter
Nc1c(-c2ccccc2)cnn1-c1cccc(C(F)(F)F)c1 | 0 | 0 | 0 | 0 | - | - | - | - | -
Cc1cc(NC(=O)CN(C)S(=O)(=O)c2cccc(Cl)c2)no1 | 0 | 0 | - | 0 | - | - | - | - | -
CCOc1ccc(NC(=S)NNC(=S)Nc2cccc(C(F)(F)F)c2)cc1 | 0 | - | - | 53.6 | 0 | 0 | 23.7 | 31.7 | 0
CC(C)(C)C(=O)CNCC(=O)C(C)(C)C | 0 | 0 | - | 0 | - | - | - | - | -
COc1cc(/C=C2\SC(=S)N(N3CCOCC3)C2=O)ccc1O | 0 | - | - | 47.7 | 0 | 0 | 0 | 10.0 | 0
CSCC[C@H](NC(=O)c1nn(C)c(=O)c2ccccc12)c1nc2ccccc2[nH]1 | 0 | 0 | 0 | 0 | - | - | - | - | -
COc1cccc(NC(=O)C(Sc2nnc(-c3ccncc3)n2-c2ccc(Cl)cc2)c2ccccc2)c1 (stereo not given) | 0 | 0 | 0 | 51.5 | 59.7 | 54.4 | 63.5 | 39.8 | 60.3
COc1ccc(Nc2cc(C)c3ccccc3n2)cc1 | 0 | 0 | - | 0 | - | - | - | - | -
CCCC(=O)c1ccc(N2CCN(C(=O)c3ccccc3Br)CC2)c(F)c1 | 0 | 0 | 0 | 34.4 | 0 | 0 | 0 | 0 | 0
O=C(c1ccc(Cl)c(S(=O)(=O)N2CCOCC2)c1)N(c1ccccn1)C1CCCCC1 | 0 | 0 | - | 0 | - | - | - | - | -
CC(=O)c1ccc(NC(=S)NC(C)c2ccc(Cl)cc2Cl)cc1 (stereo not given) | 0 | 0 | - | 36.8 | 48.2 | 0 | 37.3 | 35.0 | 35.7
C=CCNC(=O)c1onc(CSc2cccc3ccccc23)c1C(=O)O | 0 | 0 | 0 | 0 | - | - | - | - | -
O=C(CN1c2ccccc2Sc2ccccc21)NNC(=S)Nc1ccc(Cl)cc1Cl | 0 | 0 | 0 | 68.3 | 0 | 37.3 | 0 | 46.3 | 26.8
COc1ccc(CN2CCC(CO)(Cc3cccc(C(F)(F)F)c3)CC2)cc1Cn1cccn1 | 0 | 0 | - | 0 | - | - | - | - | -
Cc1cc(OCC(O)CN)ccc1Cl (stereo not given) | 0 | 0 | - | 51.4 | 0 | 0 | 0 | 17.7 | 0
O=C(CSCSCC(=O)Nc1ccc2c(c1)OCO2)Nc1ccc2c(c1)OCO2 | 0 | 0 | 0 | 46.1 | 0 | 0 | 0 | 0 | 0
Cn1cnc2c(=O)[nH]cc([N+](=O)[O-])c21 | 0 | 0 | - | 0 | - | - | - | - | -
O=C(COC(=O)C1=COCCO1)NCc1ccc(Cl)cc1 | 0 | 0 | - | 0 | - | - | - | - | -
CC1CCN(CC(O)COC2CC(C)CCC2C(C)C)CC1 (stereo not given) | 0 | 0 | - | 41.3 | 0 | 0 | 0 | 15.7 | 0
COc1ccc(N=C2O/C(=C/c3sc(=S)n(CC4CCCO4)c3O)N=C2C#N)cc1 (stereo not given) | 0 | - | - | 52.8 | 0 | 44.8 | 21.8 | 48.1 | 0
Cc1[nH]n(-c2ccc([N+](=O)[O-])cc2)c(=O)c1C=NCCN1CCN(C(=O)c2cccc(F)c2)CC1 | 0 | 0 | 0 | 46.8 | 0 | 0 | 0 | 0 | 0
CC(C)(C)NC(=O)CN1CCN(C(=O)CCl)CC1 | 0 | 0 | - | 0 | - | - | - | - | -
COc1cc(/C=N/NC(=O)C(Cc2c[nH]c3ccccc23)NC(=O)OCC(C)C)cc([N+](=O)[O-])c1OCc1ccccc1 (stereo not given) | 0 | 0 | - | 38.9 | 0 | 0 | 23.5 | 38.1 | 25.3
Oc1ccccc1Cn1c(-c2ccccc2O)nc2ccccc21 | 0 | 0 | 0 | 38.7 | 0 | 0 | 27.3 | 25.9 | 0
Cc1nc([N+](=O)[O-])c(Sc2nc3ccccc3n2C)n1Cc1ccccc1 | 0 | 0 | 0 | 0 | - | - | - | - | -
SMILES | NPY-Y2 PAM-ag | NPY-Y1 antag | NPY-Y2 antag | NPY1 pot ag | NPY-Y1 pot conf | NPY-Y2 counter | NPY-Y1 agonist | NPY-Y2 ag | CNGC counter
CCCC(=O)Nc1ccc(NC(=O)CCc2ccccc2)cn1 | 0 | 0 | 0 | 52.3 | 0 | 0 | 0 | 0 | 0
CC(C)Cc1nc(N2CCN(C(=O)C(C)C)CC2)c(C#N)c2c1CCC2 | 0 | 0 | 0 | 30.8 | 0 | 0 | 0 | 0 | 0
CC(NC(=O)CCn1nc(-c2ccc(Cl)cc2)ccc1=O)c1ccccc1 (stereo not given) | 0 | 0 | - | 0 | - | - | - | - | -
CCOC(=O)c1c(NC(=O)CC2SC(N)=NC2=O)sc2c1CCCC2 (stereo not given) | 0 | 0 | 0 | 0 | - | - | - | - | -
CC(C)(C)NC(=O)C(c1ccc(O)cc1)N(C(=O)Cn1nnc(-c2ccc(F)cc2)n1)c1ccccc1F (stereo not given) | 0 | 0 | - | 52.1 | 0 | 0 | 19.1 | 16.3 | 0
CCc1[nH]nc2c1C(c1cccnc1)C(C#N)=C(N)O2 (stereo not given) | 0 | 0 | 0 | 0 | - | - | - | - | -
COc1ccccc1Cn1c(-c2ccccc2OC)nc2ccccc21 | 0 | 0 | 0 | 0 | - | - | - | - | -
N#Cc1c(-n2cccc2/C=N/O)sc2c1CCCC2 | 0 | 0 | 0 | 44.3 | 0 | 0 | 0 | 0 | 0
Cc1ccc(O)c(N=Nc2ccc(S(=O)(=O)N3CCCC3)cc2)c1 | 0 | - | - | 45.0 | 45.1 | 0 | 29.9 | 42.3 | 27.0
COc1ccc(C(=O)NNC(=O)c2cccc(F)c2)cc1 | 0 | 0 | - | 0 | - | - | - | - | -
O=C(N/N=C/c1ccco1)c1ccc(OCc2ccccc2)cc1 | 0 | - | - | 0 | - | - | - | - | -
Nc1cnc(Nc2ccc(Br)cc2)nc1N | 0 | - | - | 0 | - | - | - | - | -
COc1ccc(N(C)S(=O)(=O)c2cccc(C(=O)NCc3ccc4c(c3)OCO4)c2)cc1 | 0 | 0 | - | 0 | - | - | - | - | -
Cc1cccc(N2C(=S)NC3c4cc(Cl)ccc4OC2(C)C3C(=O)N(C)C)c1 (stereo not given) | 0 | 0 | - | 42.0 | 59.2 | 0 | 44.3 | 33.4 | 47.0
CCCOC(=O)c1c(-c2ccc(C)cc2C)csc1NC(=O)C1C2CCC(O2)C1C(=O)O (stereo not given) | 0 | 0 | 0 | 47.5 | 0 | 0 | 18.4 | 13.0 | 0
CCOC(=O)c1c(C)n(C)c2ccc(OCC(O)CN3CCN(C)CC3)cc12 (stereo not given) | 0 | 0 | 0 | 0 | - | - | - | - | -
NC(=O)Cn1c(-c2nonc2N)nc2ccccc21 | 0 | 0 | - | 0 | - | - | - | - | -
Clc1ccc(-c2nc3cnccn3c2Nc2ccc3c(c2)OCO3)cc1 | 0 | 0 | 0 | 0 | - | - | - | - | -
CCN(C(=O)COC(=O)c1c2c(nc3ccccc13)/C(=C/c1ccccc1)CC(C)C2)C1CCS(=O)(=O)C1 (stereo not given) | 0 | 0 | 0 | 0 | - | - | - | - | -
COc1ccc(C(=O)NC2CCCCCC2)cc1S(=O)(=O)Nc1ccc(Br)cc1 | 0 | 0 | 0 | 48.0 | 44.1 | 0 | 42.4 | 31.3 | 39.6
Cc1nn(Cc2ccc(F)cc2)c(C)c1NC(=O)c1cnn2c1NC(c1cccs1)CC2C(F)(F)F (stereo not given) | 0 | 0 | 0 | 0 | - | - | - | - | -
CCN(CC)S(=O)(=O)c1ccc(NC(=O)c2cccs2)cc1 | 0 | 0 | - | 85.9 | 0 | 0 | 0 | 0 | 0
CCC(CC)C(=O)Nc1c2c(nn1-c1ccc(OC)cc1)CS(=O)C2 (stereo not given) | 0 | 0 | 0 | 40.6 | 0 | 0 | 0 | 0 | 0
